Source: PubChem BioAssay
Active and inactive are the calls of the source.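 Rule for the calls, unless noted: active = viability at or below 30% in both replicate assays; inconclusive = viability at or below 30% in just one of the two assays; inactive = the rest.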

Legend:
[1] = reducers of endogenous Her2 protein level, primary screen, SKBR3 breast tumor cells, AlphaScreen, ATP viability (AID 461;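 active = Her2 level under about 52% in both replicate screens, with viability over 70% of control, limit read from the data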;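 for Her2 level: lower value means less Her2 protein in the cells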;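 for viability: percent of carrier control wells set as 100% viability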); details: 18-24 h, measured here: SKBR3 viability, ATP luminescence, at 10 µM
[2] = target: Receptor tyrosine-protein kinase erbB-2 (Homo sapiens) (UniProt P04626); assay: as above; details: 18-24 h, at 10 µM, stronger effect = lower value
Receptor tyrosine-protein kinase erbB-2 (Homo sapiens), sequence (P04626 whole entry, looked up): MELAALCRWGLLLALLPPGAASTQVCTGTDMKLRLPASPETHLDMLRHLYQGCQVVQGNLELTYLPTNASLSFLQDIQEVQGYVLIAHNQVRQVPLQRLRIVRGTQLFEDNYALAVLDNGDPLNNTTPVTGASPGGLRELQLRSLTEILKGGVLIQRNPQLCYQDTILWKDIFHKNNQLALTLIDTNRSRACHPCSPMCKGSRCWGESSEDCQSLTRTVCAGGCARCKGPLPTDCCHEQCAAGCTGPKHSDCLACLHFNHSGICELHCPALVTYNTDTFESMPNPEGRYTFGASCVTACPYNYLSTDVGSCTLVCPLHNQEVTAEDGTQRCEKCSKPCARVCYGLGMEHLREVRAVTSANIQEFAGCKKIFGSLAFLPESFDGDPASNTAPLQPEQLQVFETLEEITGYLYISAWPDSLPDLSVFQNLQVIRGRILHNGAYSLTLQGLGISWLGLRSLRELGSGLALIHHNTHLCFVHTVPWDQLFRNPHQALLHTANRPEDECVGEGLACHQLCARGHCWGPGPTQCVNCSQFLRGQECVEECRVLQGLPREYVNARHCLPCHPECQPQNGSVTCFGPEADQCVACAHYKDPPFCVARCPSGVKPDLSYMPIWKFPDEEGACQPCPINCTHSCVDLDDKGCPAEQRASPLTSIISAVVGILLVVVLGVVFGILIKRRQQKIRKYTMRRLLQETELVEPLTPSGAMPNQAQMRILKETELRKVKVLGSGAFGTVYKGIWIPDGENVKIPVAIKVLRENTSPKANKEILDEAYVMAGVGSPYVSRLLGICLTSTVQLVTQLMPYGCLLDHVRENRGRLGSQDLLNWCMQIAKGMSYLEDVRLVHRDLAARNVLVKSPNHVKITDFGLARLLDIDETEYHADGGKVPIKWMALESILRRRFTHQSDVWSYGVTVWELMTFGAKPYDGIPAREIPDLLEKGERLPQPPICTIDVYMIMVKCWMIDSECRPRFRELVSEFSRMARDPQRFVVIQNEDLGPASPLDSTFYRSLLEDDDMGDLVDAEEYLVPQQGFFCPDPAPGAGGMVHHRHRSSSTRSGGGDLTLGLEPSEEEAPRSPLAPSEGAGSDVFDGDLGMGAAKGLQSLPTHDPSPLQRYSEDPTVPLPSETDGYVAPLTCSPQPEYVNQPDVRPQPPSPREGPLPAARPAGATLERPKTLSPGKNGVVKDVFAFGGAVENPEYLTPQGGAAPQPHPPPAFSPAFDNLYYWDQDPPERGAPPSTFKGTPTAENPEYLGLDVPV

[3] = SK-BR-3 cell growth inhibitors, pilot screen, 24 h, human (AID 572;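 active = viability at or below 10% of carrier control in both of two separate runs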;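 note: compound exposure lasted between 18 and 24 h rather than exactly 24 h; 100% = carrier-treated control wells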); details: SK-BR-3 viability, CellTiter-Glo luminescence, at 10 µM, stronger effect = lower value
[4] = HUVEC growth inhibition – cell-based, human, primary screen (AID 575); details: HUVEC proliferation, CellTiter-Glo luminescence, 72 h; at 10 µM; stronger effect = lower value;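 note: 100% = median of untreated cell wells with 0.1% DMSO on each plate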
Procedure, shortened: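 Assay system: Primary human umbilical vein endothelial cells | Quantity: 1250 cells per well | Medium: Supplemented EBM, 2% fetal bovine serum | Detection: CellTiter-Glo luminescence measuring cellular ATP | Read-out: % viability vs DMSO wells | Plate: Collagen-coated 384-well format | Times: 72 h exposure, 37 °C, 5% CO2, 30 min RT equilibration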

[5] = growth inhibitors of H69AR lung tumor, primary screen, human, duplicate replicates (AID 580;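 active = viability at or under a set limit in both replicates, limit being median viability minus 3 SD, cut at about 48% in these data, passing the limit was not always enough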;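 note: 100% = mean luminescence of untreated wells and 0% = no signal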); details: H69AR lung tumor cells viability, ATP luminescence, 72 h; at 10 µM; stronger effect = lower value
[6] = reversal of MRP1-mediated doxorubicin resistance, pilot screen, H69AR cells, doxorubicin co-treatment (AID 601;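 active = viability loss from added drug above about 55%, and viability with drug at most 40%, in both replicates, limit read from the data, passing the limit was not always enough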); details: CellTiter-Glo, 72 h, at 10 µM; for differential viability (reversal): stronger effect = higher value
[7] = 384-well plate pilot, post-Golgi transport modulator project, inhibition of yeast transport mutant growth (AID 636; in the data active = inhibition above about 31%); details: absorbance 615 nm, about 18 h, stronger effect = higher value
[8] = growth suppression of yeast trafficking mutant, preliminary HTS, modulators of trafficking downstream of Golgi apparatus project, 1536-format plate, OD 615 nm (AID 637; in the data active = inhibition above about 30%); details: yeast transport mutant growth, absorbance 615 nm, 18 h; stronger effect = higher value
[9] = H69AR cells + 2 uM doxorubicin, measured here: viability with 2 uM doxorubicin, stronger effect = lower value
[10] = H69AR cells, compound alone cytotoxicity

| SMILES | viability [1] [%] | Her2 level [2] | viability [3] | viability [4] | viability [5] | differential viability (reversal) ([6]; H69AR cells + 2 uM doxorubicin) | viability [6, 9] [%] | viability [6, 10] [%] | inhibition [7] | inhibition [8] |
| --- | --- | --- | --- | --- | --- | --- | --- | --- | --- | --- |
| CC(C)CCNC(=O)NC(=O)CSc1nnc(-c2ccccc2Br)o1 | 95 | 95.5% (inactive) | 95% (inactive) | 85.8% (inactive) | 104% (inactive) | 2.91% (inactive) | 101 | 104 | -4.74% (inactive) | 0% (inactive) |
| C=CCn1c(SCc2ccc3nonc3c2)nnc1-c1cccs1 | 84 | 79.5% (inactive) | 84% (inactive) | 85.8% (inactive) | 87.3% (inactive) | 2.61% (inactive) | 84.7 | 87.3 | -5.47% (inactive) | 0.98% (inactive) |
| Cc1nc(-c2cccc(-c3noc(C)n3)c2)no1 | 87.5 | 99% (inactive) | 87.5% (inactive) | 86.1% (inactive) | 102% (inactive) | 5.99% (inactive) | 95.8 | 102 | -5.54% (inactive) | -1.48% (inactive) |
| CCCCN(CC)S(=O)(=O)N1CCC(C(=O)NCc2ccc(F)cc2)CC1 | 97 | 113% (inactive) | 97% (inactive) | 109% (inactive) | 101% (inactive) | 0.67% (inactive) | 101 | 101 | -4.34% (inactive) | 2.62% (inactive) |
| O=C(NCCSCc1ccco1)Nc1cccc(Cl)c1 | 83.5 | 95% (inactive) | 83.5% (inactive) | 63.6% (inactive) | 86.3% (inactive) | 2.05% (inactive) | 84.2 | 86.3 | -5.33% (inactive) | -3.97% (inactive) |
| CCOC(=O)Cn1c(CN2CCOCC2)nc2c1c(=O)[nH]c(=O)n2C | 95 | 109% (inactive) | 95% (inactive) | 97.5% (inactive) | 99.7% (inactive) | 0.165% (inactive) | 99.5 | 99.7 | -3.72% (inactive) | -0.67% (inactive) |
| CC1(C)CC(=O)C(C=Nc2ccncc2)=C(O)C1 | 96.5 | 93% (inactive) | 96.5% (inactive) | 92.2% (inactive) | 106% (inactive) | 7.13% (inactive) | 99.3 | 106 | -4.19% (inactive) | -7.62% (inactive) |
| CCOC(=O)Cc1csc(NC(=O)CSc2nnc(C(C)C)n2CC)n1 | 126 | 86% (inactive) | 126% (inactive) | 88% (inactive) | 89.8% (inactive) | 1.63% (inactive) | 88.2 | 89.8 | -6.13% (inactive) | 1.59% (inactive) |
| CCOc1ccc2[nH]cc(C(=O)N3CCN(CC)CC3)c(=O)c2c1 | 98 | 104% (inactive) | 98% (inactive) | 91.2% (inactive) | 89.6% (inactive) | -14.2% (inactive) | 104 | 89.6 | 2.67% (inactive) | 19% (inactive) |
| COc1ccc(C)cc1S(=O)(=O)N(C)CC(=O)Nc1ccc2c(c1)OCO2 | 129 | 98% (inactive) | 129% (inactive) | 92.7% (inactive) | 89.2% (inactive) | 1.07% (inactive) | 88.1 | 89.2 | -4.67% (inactive) | -4.92% (inactive) |
| COc1ccc(CCN2C(=O)CCC2(C)C(=O)NCc2cccnc2)cc1OC (stereo not given) | 106 | 91% (inactive) | 106% (inactive) | 109% (inactive) | 89.2% (inactive) | 1.2% (inactive) | 88 | 89.2 | -2.86% (inactive) | -2.22% (inactive) |
| CCOC(=O)c1cccc(NC(=O)C2CCN(S(=O)(=O)c3cccs3)CC2)c1 | 75.5 | 96% (inactive) | 75.5% (inactive) | 60.7% (inactive) | 65% (inactive) | -7.91% (inactive) | 72.9 | 65 | -5.58% (inactive) | -3.81% (inactive) |
| O=C(NCc1ccccc1)N[C@@H](Cc1ccccc1)C(=O)O | 96 | 95% (inactive) | 96% (inactive) | 106% (inactive) | 92.6% (inactive) | 3.32% (inactive) | 89.2 | 92.6 | -2.86% (inactive) | 3.5% (inactive) |
| COc1ccc(C2(C(=O)Nc3c(C)n(C)n(-c4ccccc4)c3=O)CCCC2)cc1OC | 94 | 91.5% (inactive) | 94% (inactive) | 98.5% (inactive) | 106% (inactive) | 21.9% (inactive) | 84.1 | 106 | -2.4% (inactive) | 1.43% (inactive) |
| Cc1ccc2cc(CN(CC(C)C)C(=O)C3CCCO3)c(=O)[nH]c2c1 (stereo not given) | 95 | 98% (inactive) | 95% (inactive) | 102% (inactive) | 102% (inactive) | 5.11% (inactive) | 96.8 | 102 | -2.5% (inactive) | -4.18% (inactive) |
| Cc1ccnc(N2CCN(C(=O)CSc3nc4ccccc4nc3N3CCCCC3)CC2)c1 | 109 | 70.5% (inactive) | 109% (inactive) | 62% (inactive) | 92.7% (inactive) | 9.7% (inactive) | 83 | 92.7 | -3.03% (inactive) | -2.83% (inactive) |
| CCCCOC(=O)Cn1c(=N)n(CCN2CCOCC2)c2ccccc21 | 77 | 102% (inactive) | 77% (inactive) | 85.4% (inactive) | 95.5% (inactive) | 16.3% (inactive) | 79.2 | 95.5 | -7.47% (inactive) | 0.16% (inactive) |
| COc1cccc(C(=O)Nc2ccc(NC(C)=O)cn2)c1 | 98 | 76% (inactive) | 98% (inactive) | 92.4% (inactive) | 106% (inactive) | 12.5% (inactive) | 93.2 | 106 | -5.27% (inactive) | -4.92% (inactive) |
| CSC(=O)CC(=O)NC(=O)c1ccccc1 | 102 | 97% (inactive) | 102% (inactive) | 108% (inactive) | 97.9% (inactive) | -5.79% (inactive) | 104 | 97.9 | -1.05% (inactive) | 5.74% (inactive) |
| CCC(C)(C)n1nnnc1C(c1ccc(OC)c(OC)c1)N1CCN(c2ccccc2)CC1 (stereo not given) | 85 | 86% (inactive) | 85% (inactive) | 90.2% (inactive) | 88.8% (inactive) | 9.98% (inactive) | 78.9 | 88.8 | -7.67% (inactive) | -0.16% (inactive) |
| COc1ccc(CN(C(=O)c2ccccc2OC)C2CCS(=O)(=O)C2)cc1 (stereo not given) | 95 | 90.5% (inactive) | 95% (inactive) | 115% (inactive) | 96.8% (inactive) | 7.03% (inactive) | 89.8 | 96.8 | -0.53% (inactive) | 9.34% (inactive) |
| CC(C)c1nc(N2CCN(C(=O)c3ccco3)CC2)c2c3c(sc2n1)CCCC3 | 76.5 | 94% (inactive) | 76.5% (inactive) | 66.4% (inactive) | 79.5% (inactive) | 1.06% (inactive) | 78.5 | 79.5 | -0.53% (inactive) | 20.9% (inactive) |
| CCC(C)OC(=O)c1[nH]c2c(c1C)C(=O)CC(c1ccc(N(C)C)cc1)C2 (stereo not given) | 88.5 | 73% (inactive) | 88.5% (inactive) | 57.9% (inactive) | 27.6% (active) | -47.7% (inactive) | 75.3 | 27.6 | -2.93% (inactive) | 24.8% (inactive) |
| CN(C1CCCCC1)S(=O)(=O)c1ccc(S(=O)(=O)N2CCCC2)cc1 | 84.5 | 92% (inactive) | 84.5% (inactive) | 78.3% (inactive) | 78.5% (inactive) | -19.2% (inactive) | 97.7 | 78.5 | -0.13% (inactive) | -4.92% (inactive) |
| CC1Cc2ccccc2N1Cc1cc(=O)n2ccsc2n1 (stereo not given) | 102 | 78.5% (inactive) | 102% (inactive) | 80.4% (inactive) | 74.7% (inactive) | -17.9% (inactive) | 92.6 | 74.7 | -2.99% (inactive) | -6.98% (inactive) |
| CC(=O)Nc1cccc(NC(=O)C2CCCN2C(=O)Nc2ccc(C)cc2)c1 (stereo not given) | 89 | 93.5% (inactive) | 89% (inactive) | 99.9% (inactive) | 100% (inactive) | 10.7% (inactive) | 89.7 | 100 | -0.68% (inactive) | -6.89% (inactive) |
| COCCNC(=O)c1c(N)n(/N=C/c2cccs2)c2nc3ccccc3nc12 | 110 | 75.5% (inactive) | 110% (inactive) | 78.2% (inactive) | 74.7% (inactive) | 0.24% (inactive) | 74.4 | 74.7 | 0.66% (inactive) | 3.11% (inactive) |
